One may read the stoichiometry N as a count of units in the complex or per binding partner.

Data on four molecules can be found in publication PMC4335298 (Genes & Development, 2015).

Data set [1] is described as follows: Size exclusion chromatography of hTLX. (Size exclusion chromatography separates by hydrodynamic size, large species first.)
Data set [2] addresses hTLX (construct of the size exclusion chromatography not stated) (human) (UniProt Q9Y466). In words: SEC.
Data set [3] concerns SHP full-length (NP_035980). In words: Coimmunoprecipitation with SHP. The class given is binding, mouse. The following applies: Co-IP, Flag/HA fusions, Western blot. (In western blotting, separated proteins are transferred to a membrane and probed.)
Data set [4] has as its system Gal4 transcriptional activity. In words: Gal4 reporter repression assay with Gal4-fused receptor LBDs. Particulars: Gal4-fused receptor LBD, cell reporter assay, AD293 cells. The class given is cell-based. An outline of the steps:
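AD293 cells were cotransfected with Gal4-DBD fusions of the hTLX LBD (residues 182–385; H12 deletion residues 182–371) or the dTLX LBD (residues 229–472), wild type or mutant, plus a luciferase reporter. Repression fold is RLU with Gal4 alone relative to RLU with the Gal4-receptor fusion. Expression was checked by anti-Gal4 Western blot. Values are SD, n = 3, with at least two repeats, and groups were compared by two-tailed Student's t-test.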

On to hTLX: human TLX (NP_003260), for which the “Oligomeric state in solution” value in data set [1] is reported as “formed a dimer in solution”.
In data set [2], “hTLX (construct of the size exclusion chromatography not stated) (from UniProt Q9Y466-1 1-385) (natural protein)” yielded a stoichiometry N of 2.

B1: Atrophin-2: Atrophin-2 (NP_001036046, residues 1087–1566) (protein)
chain: AAKASSSAHEGRLSDPQLSGPGHMRPSFEPPPTTIAAVPPYIGPDTPALRTLSEYARPHVMSPTNRNHPFYMPLNPTDPLLAYHMPGLYNVDPTIRERELREREIREREIRERELRERMKPGFEVKPPELDPLHPATN
modifications: left off: Gal4 DNA-binding domain, end not stated, kept
As to B1, the “Interaction with SHP” value in data set [3] is on record as “able to interact”.

B2: COUP-TF2∆H12: human COUP-TF2 residues 76–258, helix H12 deleted (protein, UniProt P24468 76-258, looked up, fragment)
chain: HIECVVCGDKSSGKHYGQFTCEGCKSFFKRSVRRNLSYTCRANRNCPIDQHHRNQCQYCRLKKCLKVGMRREAVQRGRMPPTQPTHGQFALTNGDPLNCHSYLSGYISLLLRAEPYPTSRFGSQCMQPNNIMGIENICELAARMLFSAVEWARNIPFFPDLQITDQVALLRLTWSELFVLNAA
modifications: ligand-binding domain, H12 deleted
Take B2: the “Repressor activity (in words)” value in data set [4] is given as “compromised its repressor activity”.
